Test results reported in PubChem BioAssay AID804 (SRMLSC, 2007).
In all, about 140,000 compounds went through this assay and about 710 (0.51%) were called active. Shown is part of a subset that was picked to be rich in actives. Unmarked numbers belong to inactive results.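 Rule for the calls: active = inhibition above a set limit, 3 SD over the mean compound inhibition (cut at about 44% in these data); inactive = the rest.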

Experiment: BB579 yeast growth reduction, restrictive medium – S. cerevisiae, yeast lifespan-shortening project, primary screen (AID 804)
Conditions: OD615, 48 h, at 10 µM, hits give high values
Procedure, shortened: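 controls = amphotericin B 10 µg/mL, positive | assay system = DeaD yeast strain BB579 | schedule = 48 h compound exposure at 30 °C after 4 h preincubation | detection = OD615 turbidity measurement | medium = restrictive CSMM-D medium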

**Q.** For `CCOc1ccc(/C=N/NC(=O)C(C)Sc2ccccn2)cc1OCC` (stereo unspecified), which inhibition is on record?
**A.** -33.6%

**Q.** For `CCN=C1S/C(=C\c2cc(Br)ccc2OCC(=O)OCC)C(=O)N1CC`, which inhibition is on record?
**A.** -14.3%

**Q.** Which inhibition does the source give for `O=C1c2ccccc2NC(c2ccc(-c3cccc(Cl)c3)o2)N1O` (stereo unspecified) here?
**A.** 64.1% (active)

**Q.** With `CCSc1nc(C)nc2c1oc1ccccc12` as the molecule, how does the inhibition read?
**A.** -45.9%

**Q.** Which inhibition does the source give for `O=C(c1cccc(C(=O)N2CCN(c3ccc(F)cc3)CC2)c1)N1CCN(c2ccc(F)cc2)CC1` here?
**A.** -61.4%

**Q.** With `CCCCn1c(=S)[nH]c2ccccc2c1=O` as the molecule, how does the inhibition read?
**A.** 6.35%

**Q.** For `Cn1c(CNC(=O)c2ccccc2F)nnc1SCc1ccc(F)cc1`, which inhibition is on record?
**A.** 6.65%

**Q.** Which inhibition does the source give for `O=C1OC(OC(=O)c2ccccc2Br)C(N2CCOCC2)=C1Cl` (stereo unspecified) here?
**A.** -32.6%

**Q.** Which inhibition does the source give for `CC(C)n1c(O)c(N=Nc2ccccn2)c2ccccc21` here?
**A.** -16.1%

**Q.** For `CCOC(=O)C1=C(C)OC(N)=C(C#N)C1c1cncc(-c2ccc(F)cc2)c1` (stereo unspecified), which inhibition is on record?
**A.** -36.2%

**Q.** Which inhibition does the source give for `CCOC(=O)c1cnc(-c2ccccc2)nc1Oc1ccc(C)cc1` here?
**A.** -3.41%

**Q.** Which inhibition does the source give for `Cc1cc(C)cc(OCC(=O)Nc2nc3ccc([N+](=O)[O-])cc3s2)c1` here?
**A.** -41.2%

**Q.** For `Cc1cc(/C=C2/NC(=O)NC2=O)c(C)n1-c1cccnc1`, which inhibition is on record?
**A.** -7.15%

**Q.** Which inhibition does the source give for `CCN1CCN(C(c2cccnc2)c2cc(Cl)c3cccnc3c2O)CC1` (stereo unspecified) here?
**A.** 6.22%

**Q.** For `CCOC(=O)c1cnc(-n2nc(C)cc2C)nc1-n1nc(C)cc1C`, which inhibition is on record?
**A.** -33.3%

**Q.** Which inhibition does the source give for `Oc1c(Cl)cc(Cl)c(Cl)c1Cc1c(O)c(Cl)cc(Cl)c1Cl` here?
**A.** 71.3% (active)

**Q.** With `Cc1cc(C(=O)OC(C)C(=O)Nc2cccc(S(=O)(=O)N3CCOCC3)c2)c(C)o1` (stereo unspecified) as the molecule, how does the inhibition read?
**A.** -42.7%

**Q.** For `CC1CN/C(=C\C(=O)c2ccc(Br)cc2)C(=O)N1` (stereo unspecified), which inhibition is on record?
**A.** -42.4%

**Q.** For `NS(=O)(=O)c1ccc(N=Cc2ccc(Br)s2)cc1`, which inhibition is on record?
**A.** -15%

**Q.** Which inhibition does the source give for `CCOC(=O)c1nn(-c2ccccc2F)c2nc(Nc3ccccc3)cc(=O)n12` here?
**A.** -45.6%

**Q.** For `Oc1ccc(Br)cc1C=Nc1ccc2[nH]ncc2c1`, which inhibition is on record?
**A.** -67.6%

**Q.** With `Cc1ccc(SCCC(=O)NC(C(C)C)C(C)C)cc1` as the molecule, how does the inhibition read?
**A.** -7.21%

**Q.** For `Cc1scc(C(=O)NNC(=S)NCc2ccccc2)c1C`, which inhibition is on record?
**A.** -2.5%

**Q.** With `CCc1cccc(CC)c1NC(=S)NCc1ccc2[nH]c(C)cc2c1` as the molecule, how does the inhibition read?
**A.** 54.3% (active)

**Q.** For `O=C(NC(Nc1nc2ccc([N+](=O)[O-])cc2s1)(C(F)(F)F)C(F)(F)F)c1ccccc1`, which inhibition is on record?
**A.** 77.5% (active)

**Q.** For `N#C/C(=C(/O)COC(=O)COc1ccc(Cl)cc1)c1nc2ccccc2[nH]1`, which inhibition is on record?
**A.** -22.6%

**Q.** With `CCN(CC)CCn1c2ccc(Cl)cc2c2nc(C)sc21` as the molecule, how does the inhibition read?
**A.** -1.41%

**Q.** For `CCOC(=O)CC(NC(=O)C1c2ccccc2Oc2ccccc21)c1ccc(C)cc1` (stereo unspecified), which inhibition is on record?
**A.** -27.5%

**Q.** Which inhibition does the source give for `CCC(=O)/C=C1\Sc2ccccc2N1CC` here?
**A.** -18.9%

**Q.** For `COc1ccc(/C=C/C(=O)c2cc(Br)ccc(=O)c2O)cc1`, which inhibition is on record?
**A.** 96% (active)

**Q.** Which inhibition does the source give for `Cc1nc2sc(C(=O)c3ccccc3)c(N)c2c2c1CCCC2` here?
**A.** 8.75%

**Q.** With `COc1ccc(/C=C/C(=O)c2ccc(OC)cc2O)cc1` as the molecule, how does the inhibition read?
**A.** -54.2%

**Q.** For `COc1cc(OC)c(C(=O)Nc2ccccc2-c2ccccc2)cc1OC`, which inhibition is on record?
**A.** -28.8%

**Q.** With `CC(Sc1cccc[n+]1[O-])C(=O)Nc1cccc(S(=O)(=O)N2CCOCC2)c1` (stereo unspecified) as the molecule, how does the inhibition read?
**A.** 95.2% (active)

**Q.** With `O=C1Nc2ccccc2C12Nc1ccccc1S2` (stereo unspecified) as the molecule, how does the inhibition read?
**A.** -30.7%

**Q.** Which inhibition does the source give for `O=C(Cc1coc2ccc3ccccc3c12)NCc1cccs1` here?
**A.** -8.63%

**Q.** With `COc1ccc(C(=O)/C=C/c2ccc(OC3CSC3)cc2)cc1` as the molecule, how does the inhibition read?
**A.** -16.1%

**Q.** Which inhibition does the source give for `COc1ccc(-n2nnnc2-c2nc3ccccc3s2)cc1` here?
**A.** -33.6%

**Q.** With `Nc1c(C(=O)NCc2ccccc2)nnn1Cc1cccc(Cl)c1` as the molecule, how does the inhibition read?
**A.** -3.98%

**Q.** For `COc1ccc(C2Nc3ccccc3C(=O)N2c2ccc(F)cc2)cc1Cn1nnc2ccccc21` (stereo unspecified), which inhibition is on record?
**A.** -29.1%

**Q.** With `S=C1SCN(CCN2CCOCC2)CN1Cc1ccccc1` as the molecule, how does the inhibition read?
**A.** 39.7%

**Q.** Which inhibition does the source give for `CC(Sc1nnc2c(n1)C1CCC2(C)C1(C)C)C(=O)Nc1ccccc1` (stereo unspecified) here?
**A.** -23.4%

**Q.** With `CCOc1cc(N2CCOCC2)c(OCC)cc1NC(=O)COc1cccc2cccnc12` as the molecule, how does the inhibition read?
**A.** 67.1% (active)

**Q.** With `COC(=O)Cc1ccc(NC(=S)NCc2ccc(Cl)cc2)cc1` as the molecule, how does the inhibition read?
**A.** -19.1%

**Q.** For `CCOC(=O)c1cc2c(nc1NC(=S)Nc1ccccc1)CC(C)(CC)OC2` (stereo unspecified), which inhibition is on record?
**A.** 0.93%

**Q.** With `COC(=O)c1sc2ncccc2c1OCc1ccc(Cl)cc1Cl` as the molecule, how does the inhibition read?
**A.** -44.1%

**Q.** Which inhibition does the source give for `CCC(=O)Nc1c(S(=O)(=O)c2ccccc2)c2nc3ccccc3nc2n1Cc1ccccc1` here?
**A.** -16.3%

**Q.** For `COC(=O)C1=C(C)N(C)C(=S)NC1c1ccccc1` (stereo unspecified), which inhibition is on record?
**A.** 8.95%

**Q.** With `O=C(Nc1ccccc1)OCc1cc(-c2ccc(Cl)cc2)on1` as the molecule, how does the inhibition read?
**A.** -39.2%

**Q.** For `COc1cc(/C=C2\SC(=S)N(Nc3ncc(C(F)(F)F)cc3Cl)C2=O)cc(OC)c1OC`, which inhibition is on record?
**A.** -16.3%

**Q.** With `COc1ccc2nc(/N=C(\N)NC(=O)Nc3ccccc3)nc(C)c2c1` as the molecule, how does the inhibition read?
**A.** 68.3% (active)

**Q.** For `N#C/C(=C/c1cccc([N+](=O)[O-])c1)c1nnc2n1CCCCC2`, which inhibition is on record?
**A.** -18.8%

**Q.** With `Cc1cc2cc(CNC(=O)c3cccs3)ccc2[nH]1` as the molecule, how does the inhibition read?
**A.** -4.49%

**Q.** Which inhibition does the source give for `COCC(C)n1c(C)cc(C(=O)CSc2cc(C)c3ccccc3n2)c1C` (stereo unspecified) here?
**A.** -56.2%

**Q.** With `CCCCCCCC[n+]1cccc(C(=O)N2c3c(nc(N)[nH]c3=O)NC(C)C2C)c1` (stereo unspecified) as the molecule, how does the inhibition read?
**A.** -5.07%

**Q.** With `Cc1cc(OCCCC(=O)NCCN2C(=O)S/C(=C\c3cccnc3)C2=O)ccc1Cl` as the molecule, how does the inhibition read?
**A.** -3.48%

**Q.** For `Cn1c(=O)c(Sc2ccc(Cl)cc2)c(O)c2ccccc21`, which inhibition is on record?
**A.** -21.7%

**Q.** With `Nc1nc(SCC(=O)NN(c2ccccc2)c2ccccc2)n[nH]1` as the molecule, how does the inhibition read?
**A.** -6.56%

**Q.** Which inhibition does the source give for `O=c1[nH]cnc2c1c(-c1ccccc1)cn2-c1ccc(F)cc1` here?
**A.** -19.6%

**Q.** Which inhibition does the source give for `COc1cccc(NC(=S)NC(=O)c2c(Cl)c(C)nn2C)c1` here?
**A.** -62.5%

**Q.** Which inhibition does the source give for `C=C1c2cc(CC)ccc2NC(=O)N1c1ccc(C)cc1` here?
**A.** 23.4%

**Q.** Which inhibition does the source give for `O=C(CN1CCN(c2ccc(O)cc2)CC1)Nc1cc(S(=O)(=O)N2CCOCC2)ccc1Cl` here?
**A.** -37.9%

**Q.** Which inhibition does the source give for `CCOC(=O)c1cnc(-n2nc(C)cc2C)nc1NNc1cc(C)nc(-c2ccccc2)n1` here?
**A.** 63.6% (active)

**Q.** Which inhibition does the source give for `CC(C)(C)c1ccc(/C=C/C(=O)Nc2ncccn2)cc1` here?
**A.** -6.47%

**Q.** Which inhibition does the source give for `COC(=O)c1ccccc1NC(=S)NC(=O)c1ccccc1F` here?
**A.** -31.5%

**Q.** With `Cc1nc(Cl)c2oc3ccccc3c2n1` as the molecule, how does the inhibition read?
**A.** 59.5% (active)

**Q.** With `CCOC(=O)c1sc2nc(C)nc(SCC(N)=O)c2c1C` as the molecule, how does the inhibition read?
**A.** -20.9%

**Q.** Which inhibition does the source give for `Cc1cccc(NC(=S)NCc2ccc3[nH]c4c(c3c2)CCCC4)c1` here?
**A.** 15.9%

**Q.** With `Cc1ccc(-c2nn(-c3ccccc3)cc2C(=O)Nc2cccc(S(=O)(=O)N3CCOCC3)c2)cc1` as the molecule, how does the inhibition read?
**A.** -29%

**Q.** For `O=C(CNCc1ccc(F)cc1)Nc1ccccc1-c1ccccc1`, which inhibition is on record?
**A.** -20.9%

**Q.** Which inhibition does the source give for `N/C(=N\OC(=O)CC1CCCCC1)c1ccccc1` here?
**A.** -2.81%

**Q.** Which inhibition does the source give for `O=C(NC1CCCC1)C(NS(=O)(=O)c1ccc(Br)s1)c1ccccc1` (stereo unspecified) here?
**A.** -26.3%

**Q.** For `O=C(O)c1ccc(/C=N/NC(=O)c2ccc(Br)cc2)cc1`, which inhibition is on record?
**A.** -28.3%

**Q.** Which inhibition does the source give for `Cc1ccc(C(=O)OCc2nc(N)nc(Nc3ccccc3C)n2)cc1` here?
**A.** -34.8%

**Q.** Which inhibition does the source give for `Cc1csc(=Nc2ccccc2)n1CCO` here?
**A.** -3.94%

**Q.** Which inhibition does the source give for `COc1ccc(C)cc1NC(=O)C(Sc1ccccc1)c1ccccc1` (stereo unspecified) here?
**A.** -2.09%

**Q.** With `Fc1ccc2c(c1)C(c1cccnc1)=NNC(c1cccs1)=N2` as the molecule, how does the inhibition read?
**A.** -47.9%

**Q.** For `Cc1ccc(NC(=O)c2sc3nc(N)c(C#N)cc3c2N)cc1`, which inhibition is on record?
**A.** -23.2%

**Q.** With `COC(=O)c1ccc(C(=O)OC)c(NC(=S)N2CCN(c3ccc(F)cc3)CC2)c1` as the molecule, how does the inhibition read?
**A.** -49.1%

**Q.** For `CC1=C[C@H]2Cc3cc(C)cc(C)c3S(=O)(=O)[C@@H]2C=C1`, which inhibition is on record?
**A.** -12.4%

**Q.** For `O=C(CCc1nc2ccccc2c(=O)[nH]1)OCC(=O)c1cccc(Cl)c1`, which inhibition is on record?
**A.** -13.4%
